Here are results for 21 compounds from ChEMBL document CHEMBL1152814, “Novel cyano- and amidinobenzothiazole derivatives: synthesis, antitumor evaluation, and X-ray and quantitative structure-activity relationship (QSAR) analysis” (J Med Chem, 2009).

The nature of test [1]: Antiproliferative activity against human WI38 cells after 72 hrs by MTT assay. Particulars: WI-38, 72 h. The format is cell-based. The essentials: (§1)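 Monolayers in DMEM with 10% FBS, 2 mM L-glutamine, penicillin/streptomycin, 37 °C, 5% CO2. Seeded at 3 × 10³ to 6 × 10³ cells/well on day 0. Agents added the next day in five 10-fold dilutions (10^-8–10^-4 mol/L), with a DMSO solvent control (max 0.25%). MTT read at 570 nm after 72 h. Quadruplicate points, three experiments. IC50 is the concentration giving 50% growth inhibition.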

Test [2] has as its system MIA PaCa-2. Description: Antiproliferative activity against human MIAPaCa2 cells after 72 hrs by MTT assay. The format is functional, cell-based. Particulars: MIA PaCa-2, 72 h. The essentials: as §1
Test [3] relates to HEp-2. Description: Antiproliferative activity against human Hep2 cells after 72 hrs by MTT assay. Particulars: HEp-2, 72 h. The format is functional, cell-based. Put shortly: as §1
A general note: Tetrazolium assays rely on reduction of a dye to a coloured formazan, in cell work by metabolically active cells.

Test [4] has as its system HeLa. Kind of test: Antiproliferative activity against human HeLa cells after 72 hrs by MTT assay. The format is functional, cell-based. Put shortly:
as §1

Test [5] has as its system MCF7. Description: Antiproliferative activity against human MCF7 cells after 72 hrs by MTT assay. The format is functional, cell-based. Particulars: MCF7, 72 h. The essentials:
as §1

The test system of test [6] is SW-620. Description: Antiproliferative activity against human SW620 cells after 72 hrs by MTT assay. The following applies: SW-620, 72 h. The format is functional, cell-based. Put shortly: as §1
Test [7] concerns NCI-H460. Description: Cell cycle arrest in human H460 cells assessed as reduction of percentage of cells in S phase at 5 to 50 uM after 24 hrs using propidium iodide staining by FACS. The format is functional, cell-based. The essentials: (§2)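 H 460 cells seeded at 2 × 10⁵/well and treated after overnight incubation with 5, 10 or 50 µM for 24 or 48 h. Attached and floating cells were pooled, fixed in 70% ethanol, treated with 0.2 µg/µL RNase A (37 °C, 15 min) and stained with 50 µg/mL propidium iodide. Flow cytometry counted 20000 events, in duplicate across two independent experiments.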
Background: In flow cytometry, cells or beads pass a laser one at a time.

The subject of test [8] is NCI-H460. Kind of test: Antiproliferative activity against human H460 cells after 72 hrs by MTT assay. The format is functional, cell-based. Particulars: NCI-H460, 72 h. The essentials:
as §1

For test [9], the system named is NCI-H460. Kind of test: Induction of apoptosis in human H460 cells assessed as early apoptotic cells at 10 uM after 48 hrs using annexin V staining by FACS. The format is functional. Put shortly:
(§3)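 H 460 cells seeded at 2 × 10⁵/well and exposed for 48 h (5, 10 or 50 µM) against a vehicle control. Floating and attached cells were pooled and washed in binding buffer (10 mM HEPES, 140 mM NaCl, 2.5 mM CaCl2, pH 7.4). They were stained 20 min with annexin V Alexa Fluor 488 and 1 µg/mL 7-AAD, then read by flow cytometry. Quadrants: viable, early apoptotic, late apoptotic.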

For test [10], the system named is NCI-H460. Description: Induction of apoptosis in human H460 cells assessed as early apoptotic cells after 48 hrs using annexin V staining by FACS. The format is functional, cell-based. The essentials: as §3
Test [11] deals with NCI-H460. Kind of test: Induction of apoptosis in human H460 cells assessed as late apoptotic cells at 10 uM after 48 hrs using annexin V staining by FACS. The format is functional. The essentials: as §3
Test [12] relates to NCI-H460. Description: Induction of apoptosis in human H460 cells assessed as viable cells after 48 hrs using annexin V staining by FACS. The format is functional, cell-based. Put shortly: as §3
In test [13] the test system is NCI-H460. Description: Cell cycle arrest in human H460 cells assessed as reduction of percentage of cells in S phase at 5 to 50 uM after 48 hrs using propidium iodide staining by FACS. The format is functional, cell-based. The essentials:
as §2

Test [14] relates to NCI-H460. Description: Induction of apoptosis in human H460 cells assessed as viable cells at 10 uM after 48 hrs using annexin V staining by FACS. The format is functional. Particulars: NCI-H460, 48 h, read-out: Activity. The essentials:
as §3

Test [15] concerns NCI-H460. Kind of test: Induction of apoptosis in human H460 cells assessed as late apoptotic cells after 48 hrs using annexin V staining by FACS. The format is functional, cell-based. Put shortly: as §3
Test [16] relates to NCI-H460. Description: Cell cycle arrest in human H460 cells assessed as increase in percentage of cells in sub-G1 phase at 5 to 50 uM after 24 hrs using propidium iodide staining by FACS. The format is functional, cell-based. The essentials:
as §2

Test [17] concerns NCI-H460. Description: Cell cycle arrest in human H460 cells assessed as increase in percentage of cells in sub-G1 phase at 5 to 50 uM after 48 hrs using propidium iodide staining by FACS. The format is functional, cell-based. The essentials:
as §2

The structures appear in SMILES notation. Activity calls are given as the source filed them. No cut-off for these calls is given here.

Take `N#Cc1ccc(Nc2nc3ccc(C#N)cc3s2)cc1`: the IC50 in test [1], in [2], in test [3], in test [4], in test [5] and in test [6] was more than 10 µM throughout.
On to `N#Cc1ccc2nc(Nc3ncccn3)sc2c1`, for which the IC50 is not below 10 µM in test [1]; 3 µM in test [2]; 5 µM in [3]; 5 µM in test [4]; 7 µM in test [5]; 9 µM in [6].
Take `Cc1ccc(Nc2nc3ccc(C4=NCCN4)cc3s2)nc1.Cl.Cl`: the outcome in test [7] and in test [13] was Active. Further, the IC50 amounted to 2 µM in [8]; 6 µM in test [1]; 2 µM in test [2]; 2 µM in test [4]; 2 µM in [5]; 1 µM in test [6]. The Activity is 6.98% in test [9]; “Dose-dependent effect” in [10]; 2.3% in test [11]; “Dose-dependent effect” in test [12]; “Dose-dependent effect” in test [15]. For the same compound, in test [14], the viability at 10 µM came out at 89%.
As to `Cc1ccc(Nc2nc3ccc(C#N)cc3s2)nc1`, the IC50 is 4 µM in test [1]; 5 µM in test [2]; more than 10 µM in [3]; 9 µM in [4]; more than 10 µM in [5]; more than 10 µM in test [6].
As for `Cc1ccnc(Nc2nc3ccc(C(=N)NC(C)C)cc3s2)c1`, the IC50 came out at 2 µM in [8]; 12.5 µM in test [1]; 3 µM in [2]; 4 µM in [4]; 2 µM in test [5]; 3 µM in test [6].
For the compound `Cc1cccc(Nc2nc3ccc(C#N)cc3s2)n1`, the IC50 in [1] was more than 10 µM; in test [2] it was 6 µM; in test [3] it was more than 10 µM; in test [4], 8 µM; in test [5] it was 8 µM; in [6], 4 µM.
On to `CC(C)NC(=N)c1ccc2nc(NC(=O)c3ccccc3Cl)sc2c1`, for which the IC50 in [8] worked out at 59 µM; in test [1], 61 µM; in test [2], 45 µM; in test [4], 23 µM; in [5] it was 16 µM; in test [6] it was 45 µM.
As for `CC(C)NC(=N)c1ccc(C(=O)Nc2nc3ccccc3s2)cc1`, the IC50 in test [8] was found to be 16 µM; in [1] it was 16 µM; in [2] it was 17 µM; in [4], 9 µM; in test [5] it was 13 µM; in test [6] it was 17 µM.
Turning to `CC(C)NC(=N)c1ccc(Nc2nc3ccc(C(=N)NC(C)C)cc3s2)cc1`, the IC50 is 16 µM in test [8]; 92 µM in test [1]; 30 µM in [2]; 18 µM in test [4]; 6 µM in [5]; 18 µM in test [6].
As to `Cc1ccnc(Nc2nc3ccc(C#N)cc3s2)c1`, the IC50 in [1] is not below 10 µM; in [2], 4 µM; in test [3], 7 µM; in test [4] it was 3 µM; in [5], more than 10 µM; in test [6], 4 µM.
On to `Cc1cccnc1Nc1nc2ccc(C(=N)NC(C)C)cc2s1`, for which the IC50 in test [8] stood at 2 µM; in test [1], 14 µM; in test [2] it was 3 µM; in test [4] it was 5 µM; in [5], 2 µM; in test [6], 5 µM.
Regarding `Cc1cccc(Nc2nc3ccc(C4=NCCN4)cc3s2)n1.Cl.Cl`, the outcome in [7], in [16], in test [13] and in test [17] was Active. The IC50 in test [8], in test [1], in test [2], in test [4], in test [5] and in test [6] was 2 µM each time. In addition, the Activity in test [9] is 24.05%; in test [10], “Dose-dependent effect”; in test [11], 5.58%; in test [12], “Dose-dependent effect”; in test [15] it was “Dose-dependent effect”. In addition, the viability at 10 µM in test [14] was determined as 67.7%.
`Cc1cccnc1Nc1nc2ccc(C#N)cc2s1`: the IC50 in test [1] is 2.3 µM; in test [2], 3 µM; in test [3], more than 10 µM; in test [4], more than 10 µM; in test [5], more than 10 µM; in test [6], 3 µM.
In the case of `CC(C)NC(=N)c1ccc2nc(Nc3ncccn3)sc2c1`, the IC50 in test [8] is 5 µM; in test [1], 75 µM; in test [2] it was 11 µM; in [4], 7 µM; in test [5] it was 13 µM; in [6], 15 µM.
For the compound `N#Cc1ccc2nc(Nc3ccc(Cl)cn3)sc2c1`, the half-inhibitory concentration (IC50) in test [1] was more than 10 µM; in test [2] it was 6 µM; in [3], more than 10 µM; in test [4], more than 10 µM; in [5], 10 µM; in test [6], not below 10 µM.
Consider `Cc1cccnc1Nc1nc2ccc(C3=NCCN3)cc2s1`, for which the IC50 in test [8] stood at 2 µM; in test [2] it was 3 µM; in test [4], 3 µM; in test [5] it was 2 µM; in test [6], 2 µM.
`CC(C)NC(=N)c1ccc2nc(Nc3ccc(Cl)cn3)sc2c1`: the 50% inhibitory concentration (IC50) was determined as 15 µM in test [8]; 17 µM in test [1]; 12 µM in test [2]; 9 µM in test [4]; 5 µM in test [5]; 13 µM in test [6].
Consider `CC(C)NC(=N)c1ccc2nc(NC(=O)c3ccc(F)cc3)sc2c1`, for which the IC50 was 22 µM in test [8]; more than 100 µM in [1]; 32 µM in test [2]; 13 µM in test [4]; 13 µM in test [5]; 35 µM in test [6].
For the compound `CC(C)NC(=N)c1ccc2nc(NC(=O)c3ccccc3)sc2c1`, the IC50 in [8] was 15 µM; in test [1], more than 100 µM; in [2], 38 µM; in test [4], 16 µM; in test [5] it was 22 µM; in test [6], 30 µM.
As for `c1cnc(Nc2nc3ccc(C4=NCCN4)cc3s2)nc1`, the concentration for half-maximal inhibition (IC50) in test [8] came out at 1.6 µM; in test [1], 1.7 µM; in test [2], 1.8 µM; in test [4], 1.4 µM; in test [5], 1.7 µM; in test [6] it was 1.7 µM.
For the compound `Clc1ccc(Nc2nc3ccc(C4=NCCN4)cc3s2)nc1`, the IC50 in [8] stood at 1.5 µM; in test [1] it was 1 µM; in test [2], 1.6 µM; in test [4], 1 µM; in test [5], 1.4 µM; in test [6] it was 1.3 µM.

For orientation: IC50 means the concentration that gives 50% inhibition.
